# Test results as given in ChEMBL document CHEMBL3804761, “Synthesis of a stable and orally bioavailable englerin analogue” (Bioorg Med Chem Lett, 2016).
# Assays:
# Type in all cases: functional
# MDA-MB-435 [1] = assay: Growth inhibition of human MDA-MB-435 cells assessed as cell growth at 10 uM incubated for 48 hrs by sulforhodamine B assay relative to control; settings: MDA-MB-435, 48 h, read-out: Activity
# How it was run: (§1)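 Run in the standard NCI 60-cell-line screen. Cells were exposed to drug for two days, and the read-out was sulforhodamine B staining. Compound was tested at a single final concentration of 10 µM in every line, and results are reported as growth percent.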
# [2] = Growth inhibition of human OVCAR8 cells assessed as cell growth at 10 uM incubated for 48 hrs by sulforhodamine B assay relative to control; settings: OVCAR-8, 48 h, read-out: Activity; how it was run: as §1
# [3] = Growth inhibition of human HL-60(TB) cells assessed as cell growth at 10 uM incubated for 48 hrs by sulforhodamine B assay relative to control; settings: HL-60, 48 h, read-out: Activity
# How it was run: (§2)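 Single-dose screen in the NCI 60-cell-line panel at one final concentration of 10 µM. Two-day drug exposure with a sulforhodamine B endpoint. Values are growth percent for each cell line.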
# [4] = Growth inhibition of human SF268 cells assessed as cell growth at 10 uM incubated for 48 hrs by sulforhodamine B assay relative to control; settings: SF-268, 48 h, read-out: Activity; how it was run: as §1
# [5] = Growth inhibition of human UO31 cells assessed as cell growth at 10 uM incubated for 48 hrs by sulforhodamine B assay relative to control; settings: UO-31, 48 h, read-out: Activity
# How it was run: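 NCI 60-cell line standard protocol, one-dose screen: single final concentration 10 µM, 2-day drug exposure, sulforhodamine B (SRB) endpoint; read-out is growth percent relative to untreated control.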
# NCI-H322M = assay: Growth inhibition of human NCI-H322M cells assessed as cell growth at 10 uM incubated for 48 hrs by sulforhodamine B assay relative to control; settings: read-out: Activity; how it was run: as §1
# [6] = Growth inhibition of human HOP62 cells incubated for 48 hrs by sulforhodamine B assay; settings: HOP-62, 48 h
# How it was run: (§3)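 NCI 60-cell-line panel, standard protocol. Cells exposed to compound for two days, growth read by sulforhodamine B staining. Tested at five 10-fold dilutions, top concentration 100 µM, to give dose-response curves.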
# SN12C = assay: Growth inhibition of human SN12C cells incubated for 48 hrs by sulforhodamine B assay
# How it was run: (§4)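 Tested in the standard NCI 60-cell-line protocol with two-day drug exposure and a sulforhodamine B endpoint. Compounds were first screened at a single final concentration of 10 µM, reported as growth percent. They were then run as five 10-fold dilutions starting from a high concentration of 100 µM to give dose-response curves.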
# MCF7 = assay: Growth inhibition of human MCF7 cells assessed as cell growth at 10 uM incubated for 48 hrs by sulforhodamine B assay relative to control; settings: MCF7, 48 h, read-out: Activity; how it was run: as §1
# KM12 = assay: Growth inhibition of human KM12 cells assessed as cell growth at 10 uM incubated for 48 hrs by sulforhodamine B assay relative to control; settings: KM12, 48 h, read-out: Activity; how it was run: as §1
# K562 = assay: Growth inhibition of human K562 cells incubated for 48 hrs by sulforhodamine B assay; settings: K562, 48 h; how it was run: as §3
# [7] = Growth inhibition of human HCT116 cells incubated for 48 hrs by sulforhodamine B assay; settings: HCT-116, 48 h; how it was run: as §3
# [8] = Growth inhibition of human Caki1 cells incubated for 48 hrs by sulforhodamine B assay; settings: CAKI-1, 48 h; how it was run: as §3
# NCI-H460 = assay: Growth inhibition of human NCI-H460 cells incubated for 48 hrs by sulforhodamine B assay; settings: NCI-H460, 48 h; how it was run: as §3
# NCI/ADR-RES = assay: Growth inhibition of human NCI/ADR-RES cells assessed as cell growth at 10 uM incubated for 48 hrs by sulforhodamine B assay relative to control; settings: read-out: Activity; how it was run: as §1
# [9] = Growth inhibition of human IGROV1 cells assessed as cell growth at 10 uM incubated for 48 hrs by sulforhodamine B assay relative to control; settings: IGROV-1, 48 h, read-out: Activity; how it was run: as §1
# [10] = Growth inhibition of human UACC62 cells incubated for 48 hrs by sulforhodamine B assay; settings: UACC-62, 48 h; how it was run: as §4
# [11] = Growth inhibition of human Hs 578T cells assessed as cell growth at 10 uM incubated for 48 hrs by sulforhodamine B assay relative to control; settings: read-out: Activity
# NCI-H226 = assay: Growth inhibition of human NCI-H226 cells incubated for 48 hrs by sulforhodamine B assay; settings: NCI-H226, 48 h; how it was run: as §3
# [12] = Growth inhibition of human SF539 cells assessed as cell growth at 10 uM incubated for 48 hrs by sulforhodamine B assay relative to control; settings: SF-539, 48 h, read-out: Activity; how it was run: as §2
# MDA-MB-468 = assay: Growth inhibition of human MDA-MB-468 cells assessed as cell growth at 10 uM incubated for 48 hrs by sulforhodamine B assay relative to control; settings: MDA-MB-468, 48 h, read-out: Activity; how it was run: as §1
# [13] = Growth inhibition of human OVCAR4 cells incubated for 48 hrs by sulforhodamine B assay; settings: OVCAR-4, 48 h; how it was run: as §3
# [14] = Growth inhibition of human OVCAR3 cells incubated for 48 hrs by sulforhodamine B assay; settings: OVCAR-3, 48 h; how it was run: as §3
# [15] = Growth inhibition of human SF295 cells incubated for 48 hrs by sulforhodamine B assay; settings: SF-295, 48 h; how it was run: as §3
# MDA-MB-435 [16] = assay: Growth inhibition of human MDA-MB-435 cells incubated for 48 hrs by sulforhodamine B assay; settings: MDA-MB-435, 48 h; how it was run: as §3
# [17] = Growth inhibition of human RXF393 cells assessed as cell growth at 10 uM incubated for 48 hrs by sulforhodamine B assay relative to control; settings: RXF 393, 48 h, read-out: Activity; how it was run: as §1
# [18] = Growth inhibition of human LOXIMVI cells incubated for 48 hrs by sulforhodamine B assay; settings: LOX IMVI; how it was run: as §3
# NCI-H522 = assay: Growth inhibition of human NCI-H522 cells assessed as cell growth at 10 uM incubated for 48 hrs by sulforhodamine B assay relative to control; settings: NCI-H522, 48 h, read-out: Activity; how it was run: as §1
# [19] = Growth inhibition of human HOP62 cells assessed as cell growth at 10 uM incubated for 48 hrs by sulforhodamine B assay relative to control; settings: HOP-62, 48 h, read-out: Activity; how it was run: as §1
# [20] = read-out: pLC50 (the source's name) (converted)
smiles,measurement,setting,value
CC(C)[C@@]12C[C@@H](NC(=O)CO)[C@@](C)(O1)[C@@H]1CC[C@@H](C)[C@H]1[C@@H]2OC(=O)c1ccc2ccccc2c1,growth at 10 µM,MDA-MB-435 [1],94%
same,growth at 10 µM,[2],51.3%
same,growth at 10 µM,[3],99.3%
same,growth at 10 µM,[4],79%
same,growth at 10 µM,[5],63.3%
same,growth at 10 µM,NCI-H322M,89.5%
same,GI50,[6],15.1 µM
same,LC50,[6],55 µM
same,TGI,[6]; read-out: pTGI (converted),28.8 µM
same,GI50,SN12C,11 µM
same,CC50,SN12C; [20],55 µM
same,TGI,SN12C; read-out: pTGI (converted),24.5 µM
same,growth at 10 µM,MCF7,75.4%
same,growth at 10 µM,KM12,94.5%
same,GI50,K562,19.5 µM
same,CC50,K562; [20],95.5 µM
same,TGI,K562; read-out: pTGI (converted),42.7 µM
same,GI50,[7],14.1 µM
same,LC50,[7],53.7 µM
same,TGI,[7]; read-out: pTGI (converted),27.5 µM
same,GI50,[8],10 µM
same,LC50,[8],50.1 µM
same,TGI,[8]; read-out: pTGI (converted),22.4 µM
same,GI50,NCI-H460,20.4 µM
same,CC50,NCI-H460; [20],79.4 µM
same,TGI,NCI-H460; read-out: pTGI (converted),40.7 µM
same,growth at 10 µM,NCI/ADR-RES,46.8%
same,growth at 10 µM,[9],94.3%
same,GI50,[10],13.5 µM
same,"LC50 (lethal concentration, 50% net cell kill)",[10],55 µM
same,TGI,[10]; read-out: pTGI (converted),26.9 µM
same,growth at 10 µM,[11],-18.3%
same,GI50,NCI-H226,13.2 µM
same,LC50,NCI-H226,85.1 µM
same,TGI,NCI-H226; read-out: pTGI (converted),33.1 µM
same,growth at 10 µM,[12],84.6%
same,growth at 10 µM,MDA-MB-468,81.5%
same,GI50,[13],16.2 µM
same,LC50 (concentration killing 50% of cells),[13],61.7 µM
same,TGI,[13]; read-out: pTGI (converted),31.6 µM
same,GI50,[14],17 µM
same,LC50,[14],57.5 µM
same,TGI,[14]; read-out: pTGI (converted),30.9 µM
same,GI50,[15],16.2 µM
same,LC50 (concentration causing 50% net cell kill),[15],57.5 µM
same,TGI,[15]; read-out: pTGI (converted),30.2 µM
same,GI50,MDA-MB-435 [16],17 µM
same,LC50,MDA-MB-435 [16],63.1 µM
same,TGI,MDA-MB-435 [16]; read-out: pTGI (converted),32.4 µM
same,growth at 10 µM,[17],61.6%
same,GI50,[18],16.2 µM
same,LC50,[18],57.5 µM
same,TGI,[18]; read-out: pTGI (converted),30.2 µM
same,growth at 10 µM,NCI-H522,77.7%
same,growth at 10 µM,[19],89.3%
